The text below walks through data of PubChem BioAssay.

Activity calls are given as the source filed them.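 Rule for the calls, unless noted: active = mean duplicate potentiation above the buffer control mean plus 5 SD of buffer wells; inactive = the rest.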

Assay [1] in a line: nonspecific flux increase, KCNQ1-free cells – parental CHO cells, counter-screen for KCNQ1 potentiator project (AID 493006;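 active = duplicate-averaged activation above buffer control mean plus 5 SD of those controls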). The note with it: parental CHO-K1 cells, FluxOR thallium flux, at 10 µM; stronger effect = higher value. Summed up:
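Test system: parental CHO-K1 cells, FluxOR dye-loaded / Probe or stimulus: potassium plus thallium depolarizing stimulus, 5x stock 12.5 mM K2SO4, Tl2SO4 / Timing: overnight 37 °C plating, 90 min dye, 20 min dark compound / Measured by: kinetic thallium-flux fluorescence / Read-out: max-minus-min fluorescence over baseline, percent of buffer-to-R-L3 span / Benchmarks: buffer and R-L3 controls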

The target of assay [2] is Potassium voltage-gated channel subfamily KQT member 1 (Homo sapiens) (UniProt P51787). Nature of the assay: enhancement of KCNQ1 channel thallium flux – FluxOR thallium flux, CHO cells, duplicates, confirmation (AID 493007;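 active = potentiation averaged over duplicate wells exceeding buffer-only control mean by more than 3 SD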;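 for outcome: cells depolarized by a potassium plus thallium sulfate stimulus after compound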;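 for potentiation: 0% = buffer-only wells and 100% = R-L3 activator control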). The note with it: KCNQ1 cell line, FluxOR thallium flux fluorescence, at 10 µM; stronger effect = higher value, % of reference activator effect, buffer zero. Summed up:
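Assay system: CHO cells carrying KCNQ1 | Controls: Buffer and R-L3 controls | Schedule: FluxOR dye loading 90 min, compound exposure 20 min, room temperature | Read-out: Baseline-normalized fluorescence change, percent of buffer-to-R-L3 range | Replicates: Each compound tested in duplicate | Technique: Kinetic thallium influx fluorescence with FluxOR dye, 10 s baseline, 110 s post-stimulus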

The target in assay [3] is Potassium voltage-gated channel subfamily KQT member 2 (Rattus norvegicus) (UniProt O88943). Nature of the assay: KCNQ2 thallium flux enhancement – KCNQ2-CHO-K1 cells, selectivity assay for KCNQ1 potentiator project (AID 493009).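 Note: assay conditions were tuned for KCNQ1 rather than KCNQ2 modulators; signal is max minus min fluorescence divided by baseline after thallium stimulus.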 Particulars: FluxOR thallium flux fluorescence, at 10 µM; stronger effect = higher value, scaled: buffer 0, activator control 100.
In assay [4] the target is Potassium voltage-gated channel subfamily KQT member 1 (Homo sapiens) (UniProt P51787). Nature of the assay: KCNQ1 activators by electrophysiology – IonWorks patch clamp, KCNQ1-CHO cells, orthogonal assay for KCNQ1 potentiator project, confirmation (AID 493184;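 active = current rise at least 3 SD above the untreated control mean in each of two repeat wells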). Particulars: automated patch clamp current, at 10 µM; stronger effect = higher value. Summed up: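 Material: KCNQ1-expressing CHO cells; doses: 10 µM final, single point; probe or stimulus: voltage step from -90 mV holding to +40 mV, 2,000 ms; signal: automated voltage clamp, amphotericin B perforated patch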
(The patch-clamp technique gives a direct electrical read-out from membranes.)

Chain of Potassium voltage-gated channel subfamily KQT member 2 (Rattus norvegicus) (O88943 whole entry, looked up): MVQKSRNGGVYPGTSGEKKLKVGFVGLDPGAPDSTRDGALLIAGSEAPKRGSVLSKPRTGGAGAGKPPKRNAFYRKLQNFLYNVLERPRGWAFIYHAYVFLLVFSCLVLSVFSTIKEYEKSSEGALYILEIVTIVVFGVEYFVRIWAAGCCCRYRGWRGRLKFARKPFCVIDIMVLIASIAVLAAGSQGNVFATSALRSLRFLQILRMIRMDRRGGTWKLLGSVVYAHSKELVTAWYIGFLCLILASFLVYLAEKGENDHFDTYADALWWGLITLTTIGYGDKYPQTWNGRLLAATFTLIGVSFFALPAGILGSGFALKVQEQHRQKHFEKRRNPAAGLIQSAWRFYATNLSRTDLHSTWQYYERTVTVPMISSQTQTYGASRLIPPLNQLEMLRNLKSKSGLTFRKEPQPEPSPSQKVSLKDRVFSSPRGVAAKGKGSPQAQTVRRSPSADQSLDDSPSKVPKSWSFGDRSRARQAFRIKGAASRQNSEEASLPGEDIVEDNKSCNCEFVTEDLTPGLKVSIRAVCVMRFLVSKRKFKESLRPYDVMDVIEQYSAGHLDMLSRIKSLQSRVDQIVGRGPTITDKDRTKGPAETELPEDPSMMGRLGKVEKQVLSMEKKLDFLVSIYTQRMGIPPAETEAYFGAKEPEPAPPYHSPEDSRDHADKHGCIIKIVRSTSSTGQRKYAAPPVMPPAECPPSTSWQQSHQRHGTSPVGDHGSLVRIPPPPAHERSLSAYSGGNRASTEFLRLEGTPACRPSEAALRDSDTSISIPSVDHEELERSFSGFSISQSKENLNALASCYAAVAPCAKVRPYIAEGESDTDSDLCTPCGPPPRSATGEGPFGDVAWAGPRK
Chain of Potassium voltage-gated channel subfamily KQT member 1 (Homo sapiens) (P51787 whole entry, looked up): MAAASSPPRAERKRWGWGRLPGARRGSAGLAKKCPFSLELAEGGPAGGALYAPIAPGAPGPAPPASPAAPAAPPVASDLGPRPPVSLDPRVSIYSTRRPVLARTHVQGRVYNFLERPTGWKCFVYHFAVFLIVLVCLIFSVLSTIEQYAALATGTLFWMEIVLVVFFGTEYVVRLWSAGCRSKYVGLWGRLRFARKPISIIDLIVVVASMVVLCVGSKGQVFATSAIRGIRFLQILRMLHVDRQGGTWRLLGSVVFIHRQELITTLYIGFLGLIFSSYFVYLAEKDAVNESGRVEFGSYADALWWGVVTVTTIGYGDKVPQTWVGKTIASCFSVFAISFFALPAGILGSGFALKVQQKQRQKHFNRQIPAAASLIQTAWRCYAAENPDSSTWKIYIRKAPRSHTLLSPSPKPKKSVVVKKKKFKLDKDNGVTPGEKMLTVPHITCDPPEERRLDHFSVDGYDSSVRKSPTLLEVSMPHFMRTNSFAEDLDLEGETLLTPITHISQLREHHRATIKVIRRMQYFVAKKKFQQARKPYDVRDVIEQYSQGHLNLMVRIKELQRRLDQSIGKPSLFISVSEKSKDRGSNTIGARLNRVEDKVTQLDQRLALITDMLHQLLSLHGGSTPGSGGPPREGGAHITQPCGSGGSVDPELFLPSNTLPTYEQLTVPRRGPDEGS

As for `COc1cccc(/C=N/Nc2snc(SC)c2C#N)c1O`, the result in assay [1], in assay [2], in assay [3] and in assay [4] was inactive.

Regarding `O=C(NC(=S)Nc1ccccc1F)c1ccc(Br)o1`, in assay [1], the activation was 230% (active). The potentiation in assay [2] was 55.5% (active); in assay [3], 261% (active). Moreover, the outcome in assay [4] was inactive.

On to `COC(=O)c1ccc(C(=O)NC(=S)Nc2nc3c(s2)CCCC3)cc1`, for which, in assay [1], the activation was 210% (active). The potentiation in assay [2] is 169% (active); in assay [3], 411% (active). In addition, in assay [4], the outcome was inactive.

Take `O=C(NC(=S)Nc1ccccc1Cl)c1ccco1`: in assay [1], the activation was 140% (active). Also, the outcome in assay [2] and in assay [4] was inactive. Besides, the potentiation in assay [3] was 146% (active).

On to `COc1ccc(C2c3ccc4ccccc4c3Oc3ncn(CCCO)c(=N)c32)cc1` (stereo not given), for which the outcome in assay [1], in assay [2], in assay [3] and in assay [4] was inactive.

In the case of `O=c1c2cccnc2n(-c2ccccc2)n1Cc1ccc(Cl)cc1`, the outcome in assay [1], in assay [2], in assay [3] and in assay [4] was inactive.

In the case of `CCN(CC)C(=O)c1[nH]cnc1C(=O)NCC(=O)OC(C)(C)C`, the result in assay [1], in assay [2], in assay [3] and in assay [4] was inactive.

Consider `COC(=O)c1sccc1NC(=O)CSc1ccccc1NS(=O)(=O)c1ccc(Cl)cc1`, for which the outcome in assay [1], in assay [3] and in assay [4] was inactive. The potentiation in assay [2] was 17.5% (active).

For `Nc1nc(COc2ccccc2C=O)nc(Nc2ccccc2)n1`, the result in assay [1], in assay [2], in assay [3] and in assay [4] was inactive.

Consider `Cc1ccc(S(=O)(=O)Nc2cc(C(F)(F)F)ccc2N2CCOCC2)c(C)c1`, for which the outcome in assay [1], in assay [2], in assay [3] and in assay [4] was inactive.

As to `CC12CCC(C(=O)N(CSC(=S)N/N=C\c3ccccc3Cl)C1=O)C2(C)C` (stereo not given), the activation in assay [1] was 178% (active). The values for the potentiation in assay [2] and in assay [3] were 47% (active) and 152% (active), respectively. Besides, the outcome in assay [4] was inactive.

`N#CCn1c(CCl)nc2ccccc2c1=O`: the outcome in assay [1], in assay [2], in assay [3] and in assay [4] was inactive.

As for `CC(C)(C)n1nnnc1C(c1cc2cc3c(cc2[nH]c1=O)OCCO3)N1CCSCC1` (stereo not given), the result in assay [1], in assay [2], in assay [3] and in assay [4] was inactive.

For `CC(C)NC(=O)C1(S(=O)(=O)c2ccccc2)CC=CC1`, the result in assay [1], in assay [2], in assay [3] and in assay [4] was inactive.

For the compound `CCOC(=O)C1CCN(C(=O)COc2cc(C)c(Br)c(C)c2)CC1`, the result in assay [1], in assay [2], in assay [3] and in assay [4] was inactive.

With `Cc1csc(NC(=S)NC(=O)c2ccccc2)n1`, the outcome in assay [1] and in assay [4] was inactive. In addition, the potentiation in assay [2] is 32% (active); in assay [3] it was 156% (active).

Consider `O=C(CN1CCCC1)Nc1ccc2c(c1)CCC2`, for which the outcome in assay [1], in assay [2], in assay [3] and in assay [4] was inactive.

In the case of `CCOC(=O)c1c(CN2CCN(CCO)CC2)n(C)c2cc(Br)c(OC)cc12`, the result in assay [1], in assay [2], in assay [3] and in assay [4] was inactive.

Consider `CCOC(=O)c1ccc(-c2ccc(C3Nc4ccccc4C(=O)N3O)o2)cc1` (stereo not given), for which the outcome in assay [1], in assay [2], in assay [3] and in assay [4] was inactive.

Regarding `CCOC(=O)C(=Cc1cc(=O)c(OC)co1)C(=O)OCC`, the outcome in assay [1], in assay [2], in assay [3] and in assay [4] was inactive.

In the case of `O=C(Nc1nnc(-c2ccc3c(c2)CCCC3)o1)c1ccc(Cl)cc1Cl`, in assay [1], the activation was 374% (active). For the same compound, the potentiation in assay [2] was 176% (active); in assay [3], 442% (active). The outcome in assay [4] was inactive.

On to `CCOc1cc(CNc2ncnc3nc[nH]c23)ccc1OC`, for which the outcome in assay [1], in assay [2], in assay [3] and in assay [4] was inactive.

Consider `CN(CC(=O)Nc1c(Cl)cccc1Cl)C(=O)c1n[nH]c2ccccc12`, for which the outcome in assay [1], in assay [2], in assay [3] and in assay [4] was inactive.

With `CCCc1cc(=O)n2[nH]c(C)c(-c3ccc(Cl)cc3)c2n1`, the activation in assay [1] is 180% (active). Also, the figures for the potentiation in assay [2] and in assay [3] were 23% (active) and 172% (active), respectively. For the same compound, the result in assay [4] was inactive.

For the compound `COc1ccc(C)cc1N=Nc1ccc(O)c2ncccc12`, the outcome in assay [1], in assay [2], in assay [3] and in assay [4] was inactive.

Take `CSc1nc(C)c2c(n1)N(c1ccc(C(C)C)cc1)CC2`: the result in assay [1], in assay [2], in assay [3] and in assay [4] was inactive.

`Cc1ccc(C)c(S(=O)(=O)NCC(=O)N2CCCC2)c1`: the result in assay [1], in assay [2], in assay [3] and in assay [4] was inactive.

`O=C(NC(=S)NCCC1=CCCCC1)c1ccc(Br)o1`: the activation in assay [1] is 212% (active). Besides, the potentiation in assay [2] was 304% (active); in assay [3], 371% (active). Further, the result in assay [4] was inactive.

As to `CCc1ccc2c(c1)c(N=NC1=NC(=O)CS1)c(O)n2C`, the activation in assay [1] is 162% (active). In assay [2], the potentiation is 30% (active). The outcome in assay [3] and in assay [4] was inactive.

Regarding `O=c1oc2cc(OCCO)ccc2c2c1CCCC2`, the result in assay [1], in assay [2], in assay [3] and in assay [4] was inactive.
